Reference: ChEMBL document CHEMBL2434820, “Design, synthesis, and biological evaluation of novel 2-ethyl-5-phenylthiazole-4-carboxamide derivatives as protein tyrosine phosphatase 1B inhibitors with improved cellular efficacy” (Eur J Med Chem, 2013)
pIC50: −log10 of the molar value. Active and inactive are the calls of the source. The rule behind the calls is not given here.

Legend:
[1] = molecular target: T1, Tyrosine-protein phosphatase non-receptor type 1 (Homo sapiens, UniProt P18031); experiment: Inhibition of GST-tagged PTP1B (unknown origin) using pNPP as substrate measured for 2 mins by colorimetric analysis
T1 sequence (P18031 whole entry): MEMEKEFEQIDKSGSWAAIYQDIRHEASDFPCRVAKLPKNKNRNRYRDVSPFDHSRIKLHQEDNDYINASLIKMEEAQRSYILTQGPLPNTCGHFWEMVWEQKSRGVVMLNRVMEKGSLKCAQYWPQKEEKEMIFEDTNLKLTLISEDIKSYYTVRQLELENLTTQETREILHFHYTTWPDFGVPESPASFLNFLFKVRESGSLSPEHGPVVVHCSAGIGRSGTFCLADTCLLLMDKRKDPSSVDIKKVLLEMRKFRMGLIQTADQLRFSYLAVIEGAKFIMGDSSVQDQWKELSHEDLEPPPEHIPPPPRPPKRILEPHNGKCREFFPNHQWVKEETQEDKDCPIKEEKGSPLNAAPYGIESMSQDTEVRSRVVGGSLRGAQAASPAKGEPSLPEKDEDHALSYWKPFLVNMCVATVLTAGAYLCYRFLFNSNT

[2] = molecular target: Receptor-type tyrosine-protein phosphatase F (Homo sapiens, UniProt P10586); experiment: Inhibition of LAR (unknown origin)
[3] = molecular target: T2, M-phase inducer phosphatase 2 (Homo sapiens, UniProt P30305); experiment: Inhibition of CDC25B (unknown origin)
T2 sequence (P30305 whole entry): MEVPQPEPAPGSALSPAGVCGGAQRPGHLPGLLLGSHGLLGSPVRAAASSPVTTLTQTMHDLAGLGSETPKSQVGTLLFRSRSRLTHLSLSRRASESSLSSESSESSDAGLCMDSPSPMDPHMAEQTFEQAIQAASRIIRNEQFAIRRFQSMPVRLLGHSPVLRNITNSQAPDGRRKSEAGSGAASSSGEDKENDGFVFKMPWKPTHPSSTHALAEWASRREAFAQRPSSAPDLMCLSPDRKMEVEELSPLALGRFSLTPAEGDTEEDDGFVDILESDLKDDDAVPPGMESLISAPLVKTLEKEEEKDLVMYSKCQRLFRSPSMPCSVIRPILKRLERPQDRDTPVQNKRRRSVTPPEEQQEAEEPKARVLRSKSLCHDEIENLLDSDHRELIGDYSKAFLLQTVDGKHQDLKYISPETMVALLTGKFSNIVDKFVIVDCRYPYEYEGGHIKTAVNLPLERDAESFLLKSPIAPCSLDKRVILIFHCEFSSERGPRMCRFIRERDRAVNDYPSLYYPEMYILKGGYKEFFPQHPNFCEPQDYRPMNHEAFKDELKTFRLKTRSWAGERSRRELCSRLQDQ

[4] = molecular target: T3, Tyrosine-protein phosphatase non-receptor type 2 (Homo sapiens, UniProt P17706); experiment: Inhibition of TCPTP (unknown origin)
T3 sequence (P17706 whole entry): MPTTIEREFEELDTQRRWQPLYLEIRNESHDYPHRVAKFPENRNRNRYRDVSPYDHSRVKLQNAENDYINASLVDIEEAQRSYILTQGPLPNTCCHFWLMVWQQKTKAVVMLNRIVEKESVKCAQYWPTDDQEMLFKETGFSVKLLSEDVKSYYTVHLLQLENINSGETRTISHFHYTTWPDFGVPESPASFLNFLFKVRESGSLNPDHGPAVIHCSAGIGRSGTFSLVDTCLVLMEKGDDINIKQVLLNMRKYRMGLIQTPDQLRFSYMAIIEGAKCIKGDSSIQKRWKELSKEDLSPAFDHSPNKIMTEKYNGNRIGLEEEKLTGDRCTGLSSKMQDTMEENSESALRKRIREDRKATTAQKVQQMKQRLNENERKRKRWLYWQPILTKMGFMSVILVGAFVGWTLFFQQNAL

[5] = molecular target: Tyrosine-protein phosphatase non-receptor type 6 (Homo sapiens, UniProt P29350); experiment: Inhibition of SHP-1 (unknown origin)
[6] = molecular target: T4, Tyrosine-protein phosphatase non-receptor type 11 (Homo sapiens, UniProt Q06124); experiment: Inhibition of SHP-2 (unknown origin)
T4 sequence (Q06124 whole entry): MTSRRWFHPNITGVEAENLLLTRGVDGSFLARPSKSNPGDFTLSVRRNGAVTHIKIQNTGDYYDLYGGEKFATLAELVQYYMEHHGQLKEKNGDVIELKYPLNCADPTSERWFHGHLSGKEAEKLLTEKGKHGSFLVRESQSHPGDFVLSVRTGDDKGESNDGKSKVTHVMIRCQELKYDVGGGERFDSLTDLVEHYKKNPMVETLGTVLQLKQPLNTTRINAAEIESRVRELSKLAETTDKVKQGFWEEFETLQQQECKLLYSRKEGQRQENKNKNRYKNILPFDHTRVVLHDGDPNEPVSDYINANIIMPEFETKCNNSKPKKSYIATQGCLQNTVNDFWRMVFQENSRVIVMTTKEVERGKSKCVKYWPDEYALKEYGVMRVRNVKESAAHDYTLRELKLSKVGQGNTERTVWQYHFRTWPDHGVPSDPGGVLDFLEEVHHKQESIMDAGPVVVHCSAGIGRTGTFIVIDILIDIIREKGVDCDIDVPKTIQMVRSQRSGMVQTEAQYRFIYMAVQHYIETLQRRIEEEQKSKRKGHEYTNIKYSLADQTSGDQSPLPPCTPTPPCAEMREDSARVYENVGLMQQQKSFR

Homo sapiens = organism: Homo sapiens; experiment: Selectivity ratio of IC50 for TCPTP (unknown origin) to IC50 for GST-tagged PTP1B (unknown origin)
[7] = molecular target: T5, Tyrosine-protein phosphatase non-receptor type 1 (Homo sapiens) (UniProt P18031); experiment: Inhibition of PTP1B (unknown origin) expressed in CHO cells over-expressing human IR assessed as increase in insulin-mediated IR-beta phosphorylation preincubated for 2 hrs followed by insulin challenge for 10 mins by Western blotting analysis; format: cell-based
T5 sequence (whole entry): T1 sequence (P18031 whole entry)
In short: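 CHO cells overexpressing human IR, grown in Ham's F-12 with 10% FBS at 37 °C, 5% CO2. Cells were serum-starved 2 h, then exposed to compound for 2 h (0.2% DMSO vehicle; 1 mM sodium orthovanadate as positive control). They were then stimulated with 10 nM insulin for 10 min. Lysates were run on 8% SDS-PAGE and immunoblotted with anti-pTyr, using β-actin as the loading control.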

[8] = molecular target: T5, Tyrosine-protein phosphatase non-receptor type 1 (Homo sapiens); details: CHO, 1.25 to 10 uM

Receptor-type tyrosine-protein phosphatase F, sequence (P10586 whole entry): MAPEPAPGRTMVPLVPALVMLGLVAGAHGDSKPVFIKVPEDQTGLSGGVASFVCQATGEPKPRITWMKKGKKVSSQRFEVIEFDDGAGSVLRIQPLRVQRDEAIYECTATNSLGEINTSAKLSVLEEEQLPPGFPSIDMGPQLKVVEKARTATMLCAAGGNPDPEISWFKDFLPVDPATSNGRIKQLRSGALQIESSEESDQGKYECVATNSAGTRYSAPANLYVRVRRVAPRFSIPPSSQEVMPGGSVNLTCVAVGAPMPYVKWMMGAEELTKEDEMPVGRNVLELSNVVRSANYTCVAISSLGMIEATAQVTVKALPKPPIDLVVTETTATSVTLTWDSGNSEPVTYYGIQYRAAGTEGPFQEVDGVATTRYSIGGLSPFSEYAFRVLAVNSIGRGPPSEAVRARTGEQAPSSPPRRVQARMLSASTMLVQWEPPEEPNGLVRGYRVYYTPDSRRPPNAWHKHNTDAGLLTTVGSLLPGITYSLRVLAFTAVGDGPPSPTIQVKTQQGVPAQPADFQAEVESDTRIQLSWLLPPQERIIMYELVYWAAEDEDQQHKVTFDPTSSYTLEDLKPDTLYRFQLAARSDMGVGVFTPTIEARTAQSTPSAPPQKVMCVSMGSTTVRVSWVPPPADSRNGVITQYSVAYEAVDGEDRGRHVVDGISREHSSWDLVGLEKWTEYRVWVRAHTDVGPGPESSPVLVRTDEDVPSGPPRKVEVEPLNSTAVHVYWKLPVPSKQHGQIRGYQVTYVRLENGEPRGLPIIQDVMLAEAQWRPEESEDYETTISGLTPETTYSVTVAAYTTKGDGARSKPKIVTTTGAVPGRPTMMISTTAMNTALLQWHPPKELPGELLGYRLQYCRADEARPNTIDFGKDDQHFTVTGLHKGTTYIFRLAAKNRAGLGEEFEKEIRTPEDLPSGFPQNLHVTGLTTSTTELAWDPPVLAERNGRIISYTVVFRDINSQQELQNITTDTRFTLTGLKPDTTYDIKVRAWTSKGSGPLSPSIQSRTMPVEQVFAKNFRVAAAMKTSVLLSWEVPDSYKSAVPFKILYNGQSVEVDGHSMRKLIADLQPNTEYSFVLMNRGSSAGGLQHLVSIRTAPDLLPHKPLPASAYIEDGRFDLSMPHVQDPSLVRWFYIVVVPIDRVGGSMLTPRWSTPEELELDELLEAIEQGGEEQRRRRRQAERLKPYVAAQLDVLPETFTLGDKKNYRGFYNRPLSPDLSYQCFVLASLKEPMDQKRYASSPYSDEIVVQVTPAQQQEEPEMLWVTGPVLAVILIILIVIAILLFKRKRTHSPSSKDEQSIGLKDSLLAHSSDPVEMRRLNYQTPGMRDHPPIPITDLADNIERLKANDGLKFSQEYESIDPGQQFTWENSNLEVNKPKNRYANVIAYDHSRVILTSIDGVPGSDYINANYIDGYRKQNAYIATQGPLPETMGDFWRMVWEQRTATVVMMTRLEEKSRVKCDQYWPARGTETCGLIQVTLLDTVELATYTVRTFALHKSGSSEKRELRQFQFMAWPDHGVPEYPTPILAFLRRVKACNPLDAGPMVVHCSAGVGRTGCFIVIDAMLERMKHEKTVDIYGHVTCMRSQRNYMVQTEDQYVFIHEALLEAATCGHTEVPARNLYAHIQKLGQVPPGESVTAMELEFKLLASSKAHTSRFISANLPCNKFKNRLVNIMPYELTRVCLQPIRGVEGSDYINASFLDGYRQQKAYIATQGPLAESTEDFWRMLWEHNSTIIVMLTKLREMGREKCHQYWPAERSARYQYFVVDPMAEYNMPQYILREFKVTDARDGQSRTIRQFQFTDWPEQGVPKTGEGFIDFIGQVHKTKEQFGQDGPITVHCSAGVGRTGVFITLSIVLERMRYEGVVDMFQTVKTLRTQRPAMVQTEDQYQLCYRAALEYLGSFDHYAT
Tyrosine-protein phosphatase non-receptor type 6, sequence (P29350 whole entry): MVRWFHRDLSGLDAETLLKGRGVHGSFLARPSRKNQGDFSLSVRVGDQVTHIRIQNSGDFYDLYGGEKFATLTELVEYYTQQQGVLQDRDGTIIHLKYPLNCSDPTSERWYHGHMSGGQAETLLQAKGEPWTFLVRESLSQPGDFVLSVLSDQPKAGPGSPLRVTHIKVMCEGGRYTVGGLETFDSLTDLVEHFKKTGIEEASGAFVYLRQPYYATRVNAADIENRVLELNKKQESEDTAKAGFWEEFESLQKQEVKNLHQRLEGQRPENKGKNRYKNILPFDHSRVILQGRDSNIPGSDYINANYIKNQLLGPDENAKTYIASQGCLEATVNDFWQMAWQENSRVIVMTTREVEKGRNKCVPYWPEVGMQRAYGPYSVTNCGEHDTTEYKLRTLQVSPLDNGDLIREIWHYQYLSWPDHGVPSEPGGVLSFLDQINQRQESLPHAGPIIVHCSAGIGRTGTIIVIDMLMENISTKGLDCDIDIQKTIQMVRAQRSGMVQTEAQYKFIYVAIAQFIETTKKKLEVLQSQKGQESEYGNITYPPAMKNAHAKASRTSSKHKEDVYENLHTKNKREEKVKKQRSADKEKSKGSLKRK

O=C(Nc1ccccc1C(=O)O)c1csc([C@H](Cc2ccc(OCc3ccccc3)cc2)NC(=O)C2CCCCC2)n1
pIC50 [1]: 5.09

O=C(CCc1c[nH]c2ccccc12)N[C@@H](Cc1ccc(OCc2ccccc2)cc1)c1nc(C(=O)Nc2cc(C(=O)O)ccc2F)c(-c2ccccc2)s1
pIC50 [2]: < 4.70
pIC50 [3]: 5.01
pIC50 [4]: 5.40
pIC50 [5]: 4.97
pIC50 [6]: 4.99
pIC50 [1]: 5.95
Ratio IC50 (Homo sapiens): 3.6

C/C(=C/C(C)=C/c1csc([C@H](Cc2ccc(OCc3ccccc3)cc2)NC(=O)C2CCCCC2)n1)C(=O)O
inhibition [7]: inactive
pIC50 [1]: 4.83

O=C(CCc1c[nH]c2ccccc12)N[C@@H](Cc1ccc(OCc2ccccc2)cc1)c1nc(C(=O)Nc2ccccc2C(=O)O)c(-c2ccccc2)s1
pIC50 [1]: 5.25

O=C(O)c1ccc(NC(=O)c2csc([C@H](Cc3ccc(OCc4ccccc4)cc3)NC(=O)C3CCCCC3)n2)cc1
pIC50 [1]: 5.31

O=C(CCc1c[nH]c2ccccc12)N[C@@H](Cc1ccc(OCc2ccccc2)cc1)c1nc(C(=O)Nc2ccc(C(=O)O)cc2F)c(-c2ccccc2)s1
pIC50 [1]: 6.11

COC(=O)c1cccc(NC(=O)c2csc([C@H](Cc3ccc(OCc4ccccc4)cc3)NC(=O)C3CCCCC3)n2)c1
pIC50 [1]: 4.98

O=C(O)c1cccc(NC(=O)c2nc([C@H](Cc3ccc(OCc4ccccc4)cc3)NC(=O)C3CCCCC3)sc2-c2ccccc2)c1
pIC50 [2]: < 4.70
pIC50 [3]: 5.60
pIC50 [4]: 5.40
pIC50 [5]: 5.16
pIC50 [6]: 4.93
pIC50 [1]: 5.93
Ratio IC50 (Homo sapiens): 3.4

CCOC(=O)/C(C)=C\C(C)=C\c1nc([C@H](Cc2ccc(OCc3ccccc3)cc2)NC(=O)C2CCCCC2)sc1C
inhibition [7]: inactive
pIC50 [1]: 4.87

COC(=O)c1ccccc1NC(=O)c1csc([C@H](Cc2ccc(OCc3ccccc3)cc2)NC(=O)C2CCCCC2)n1
pIC50 [1]: 5.06

CCOC(=O)/C(C)=C\C(C)=C\c1nc([C@H](Cc2ccc(OCc3ccccc3)cc2)NC(=O)C2CCCCC2)sc1-c1ccccc1
inhibition [7]: inactive
pIC50 [1]: 5.07

C/C(=C/C(C)=C/c1nc([C@H](Cc2ccc(OCc3ccccc3)cc2)NC(=O)C2CCCCC2)sc1-c1ccccc1)C(=O)O
pIC50 [1]: 4.96
inhibition [8]: Active

O=C(CCc1c[nH]c2ccccc12)N[C@@H](Cc1ccc(OCc2ccccc2)cc1)c1nc(C(=O)Nc2ccc(Cl)c(C(=O)O)c2)c(-c2ccccc2)s1
pIC50 [2]: < 4.70
pIC50 [3]: 5.31
pIC50 [4]: 5.47
pIC50 [5]: 5.06
pIC50 [6]: 5.17
pIC50 [1]: 5.85
Ratio IC50 (Homo sapiens): 2.4

O=C(CCc1c[nH]c2ccccc12)N[C@@H](Cc1ccc(OCc2ccccc2)cc1)c1nc(C(=O)Nc2ccc(F)cc2C(=O)O)c(-c2ccccc2)s1
pIC50 [1]: 5.55

CCOC(=O)/C(C)=C\C(C)=C\c1nc([C@H](Cc2ccc(OCc3ccccc3)cc2)NC(=O)C2CCCCC2)sc1CC(C)C
inhibition [7]: inactive
pIC50 [1]: 5.02

COC(=O)c1cccc(NC(=O)c2nc([C@H](Cc3ccc(OCc4ccccc4)cc3)NC(=O)CCc3c[nH]c4ccccc34)sc2-c2ccccc2)c1
pIC50 [1]: 5.57

O=C(CCc1c[nH]c2ccccc12)N[C@@H](Cc1ccc(OCc2ccccc2)cc1)c1nc(C(=O)Nc2cccc(F)c2C(=O)O)c(-c2ccccc2)s1
pIC50 [1]: 5.38

O=C(O)c1cccc(NC(=O)c2csc([C@H](Cc3ccc(OCc4ccccc4)cc3)NC(=O)C3CCCCC3)n2)c1
pIC50 [1]: 5.22

O=C(CCc1c[nH]c2ccccc12)N[C@@H](Cc1ccc(OCc2ccccc2)cc1)c1nc(C(=O)Nc2ccc(F)c(C(=O)O)c2)c(-c2ccccc2)s1
pIC50 [1]: 5.79

COC(=O)c1ccc(NC(=O)c2csc([C@H](Cc3ccc(OCc4ccccc4)cc3)NC(=O)C3CCCCC3)n2)cc1
pIC50 [1]: 5.35

O=C(CCc1c[nH]c2ccccc12)N[C@@H](Cc1ccc(OCc2ccccc2)cc1)c1nc(C(=O)Nc2cccc(C(=O)O)c2)c(-c2ccccc2)s1
pIC50 [2]: < 4.70
pIC50 [3]: 5.13
pIC50 [4]: 5.47
inhibition [7]: Dose-dependent effect
pIC50 [5]: 5.12
pIC50 [6]: 5.28
pIC50 [1]: 6.00
Ratio IC50 (Homo sapiens): 3.3

O=C(CCc1c[nH]c2ccccc12)N[C@@H](Cc1ccc(OCc2ccccc2)cc1)c1nc(C(=O)Nc2ccc(C(=O)O)cc2)c(-c2ccccc2)s1
pIC50 [1]: 5.64

O=C(CCc1c[nH]c2ccccc12)N[C@@H](Cc1ccc(OCc2ccccc2)cc1)c1nc(C(=O)Nc2ccc(C(=O)O)c(F)c2)c(-c2ccccc2)s1
pIC50 [1]: 5.59

CCOC(=O)/C(C)=C\C(C)=C\c1csc([C@H](Cc2ccc(OCc3ccccc3)cc2)NC(=O)C2CCCCC2)n1
inhibition [7]: inactive

COC(=O)c1cccc(NC(=O)c2nc([C@H](Cc3ccc(OCc4ccccc4)cc3)NC(=O)C3CCCCC3)sc2-c2ccccc2)c1
pIC50 [1]: 5.42

O=C(CCc1c[nH]c2ccccc12)N[C@@H](Cc1ccc(OCc2ccccc2)cc1)c1nc(C(=O)Nc2cc(Br)ccc2C(=O)O)c(-c2ccccc2)s1
pIC50 [1]: 5.93

O=C(CCc1c[nH]c2ccccc12)N[C@@H](Cc1ccc(OCc2ccccc2)cc1)c1nc(C(=O)Nc2cc(Cl)ccc2C(=O)O)c(-c2ccccc2)s1
pIC50 [1]: 6.15
